The IC50 is the concentration at which inhibition is half-maximal.

We go through 2 compounds from ChEMBL document CHEMBL1165980, “Synthesis and structure-activity relationship study of novel cytotoxic carbamate and N-acylheterocyclic bearing derivatives of betulin and betulinic acid” (Bioorg Med Chem, 2010).

Activity calls are given as the source filed them. The rule behind the calls is not given here.

The subject of one assay is HepG2. In words: Cytotoxicity against human HepG2 cells after 72 hrs by MTT assay. The format is functional, cell-based. The note with it: HepG2, 72 h. In a few lines:
(§1)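 Exponentially growing cells seeded at 1–8 × 10³ cells/well and left 24 h. Medium then replaced with medium holding compound in DMSO (final DMSO <0.1%), ten serial threefold dilutions, or DMSO alone. Triplicate wells, 72 h exposure. MTT added, 1 h at 37 °C, formazan dissolved in DMSO, A550 read. IC50 by non-linear regression; mean ± SD of at least three experiments.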
(In general: Tetrazolium dyes change colour on reduction, which living cells bring about.)

Another assay concerns Jurkat. As to the kind of experiment: Cytotoxicity against human Jurkat cells after 72 hrs by XTT assay. Format: functional, cell-based. Put shortly:
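Exponentially growing Jurkat cells (RPMI 1640, 10% heat-inactivated FBS, 1% P/S, 2 mM glutamine) seeded at 5.5 × 10³ cells/well. Exposed to ten serial threefold dilutions of compound or DMSO vehicle in medium, triplicate wells, 72 h. XTT labeling mixture then added for 4 h at 37 °C, A450 read. IC50 by non-linear regression; mean ± SD of at least three experiments.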

Another assay relates to HeLa. In words: Cytotoxicity against human HeLa cells after 72 hrs by MTT assay. The format is functional, cell-based. In a few lines: as §1
The test system of another assay is HT-29. In words: Cytotoxicity against human HT-29 cells after 72 hrs by MTT assay. The format is functional, cell-based. The conditions noted are these: HT-29, 72 h. In a few lines:
as §1

The test system of assay [1] is PC-3. As to the kind of experiment: Cytotoxicity against human PC3 cells after 72 hrs by MTT assay. Format: functional, cell-based. The conditions noted are these: PC-3, 72 h. In a few lines:
as §1

Assay [2] relates to BJ. As to the kind of experiment: Cytotoxicity against human BJ cells after 72 hrs by MTT assay. The format is cell-based. Put shortly:
as §1

Assay [3] deals with PC-3. In words: Ratio of betulinic acid IC50 to compound IC50 for human PC3 cells. Format: functional.
The subject of assay [4] is BJ. In words: Selectivity ratio of IC50 for human BJ cells to IC50 for human PC3 cells.
In assay [5] the target is T1, DNA topoisomerase 1 (Homo sapiens) (UniProt P11387).
T1 sequence (whole entry): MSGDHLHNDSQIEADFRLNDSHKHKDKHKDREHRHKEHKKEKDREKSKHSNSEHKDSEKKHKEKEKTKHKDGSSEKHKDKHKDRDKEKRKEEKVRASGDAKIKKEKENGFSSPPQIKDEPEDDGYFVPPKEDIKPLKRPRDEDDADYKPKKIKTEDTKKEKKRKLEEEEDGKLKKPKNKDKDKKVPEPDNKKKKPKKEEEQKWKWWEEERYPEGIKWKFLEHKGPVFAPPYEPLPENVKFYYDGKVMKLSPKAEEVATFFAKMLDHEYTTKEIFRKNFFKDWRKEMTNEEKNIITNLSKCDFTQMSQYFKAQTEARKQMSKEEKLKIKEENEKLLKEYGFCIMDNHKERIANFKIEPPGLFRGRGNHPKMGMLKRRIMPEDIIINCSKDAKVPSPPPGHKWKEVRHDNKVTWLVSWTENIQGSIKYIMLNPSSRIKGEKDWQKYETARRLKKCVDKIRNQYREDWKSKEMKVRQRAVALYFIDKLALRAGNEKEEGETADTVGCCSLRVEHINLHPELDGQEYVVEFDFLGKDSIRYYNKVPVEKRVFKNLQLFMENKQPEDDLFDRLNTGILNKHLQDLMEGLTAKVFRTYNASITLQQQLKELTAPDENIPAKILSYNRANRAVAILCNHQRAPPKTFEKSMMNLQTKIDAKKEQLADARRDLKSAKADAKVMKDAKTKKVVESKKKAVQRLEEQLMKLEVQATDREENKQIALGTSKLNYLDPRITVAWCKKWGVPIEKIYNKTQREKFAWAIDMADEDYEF
As to the kind of experiment: Inhibition of DNA topoisomerase 1-mediated relaxation of supercoiled plasmid DNA at 100 uM after 3 hrs by gel electrophoresis. In a few lines:
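Topoisomerase I kit assay. Compound at 100 µM final with 0.5% DMSO. Started with 5 U topo I, run 30 min at 37 °C, stopped with 1% SDS. Products resolved on 1% agarose in TAE at 80 V for 3 h, ethidium-stained. Inhibition scored 0 to 3+.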

`C=C(C)[C@@H]1CC[C@]2(C(=O)n3cncn3)CC[C@]3(C)[C@H](CC[C@@H]4[C@@]5(C)CC[C@H](OC(=O)n6cncn6)C(C)(C)[C@@H]5CC[C@]43C)[C@@H]12`: the IC50 turned out to be 6.8 µM in the assay on HepG2; 11.6 µM in the assay with Jurkat; 4.1 µM in the assay with HeLa; 1.9 µM in the assay on HT-29; 1.1 µM in the assay on PC-3 [1]; 19.4 µM with BJ [2]. The “Ratio IC50” value with PC-3 [3] stood at 19; in the assay with BJ [4], 15. In addition, the inhibition result in assay [5] was “Active”.

On to `C=C(C)[C@@H]1CC[C@]2(C(=O)n3cncn3)CC[C@]3(C)[C@H](CC[C@@H]4[C@@]5(C)C=C(O)C(=O)C(C)(C)[C@@H]5CC[C@]43C)[C@@H]12`, for which the IC50 with HepG2 worked out at 7.4 µM; in the assay on Jurkat, 10.5 µM; with HeLa, 5.4 µM; in the assay on HT-29, 3.3 µM; in the assay with PC-3 [1] it was 1.8 µM; in the assay with BJ [2] it was 27.9 µM. For the same compound, the “Ratio IC50” value turned out to be 12 in the assay on PC-3 [3] and 15 with BJ [4]. In addition, the inhibition entry in assay [5] (in the assay text read “after 30 mins” for “after 3 hrs”) is “Active”.
